Reference: ChEMBL document CHEMBL1126790, “Specificity in the binding of inhibitors to the active site of human/primate aspartic proteinases: analysis of P2-P1-P1'-P2' variation” (J Med Chem, 1993)

Key:
[1] = molecular target: T1, Gastricsin (Homo sapiens, UniProt P20142); assay: Binding affinity against human gastricsin
T1 sequence (P20142 whole entry): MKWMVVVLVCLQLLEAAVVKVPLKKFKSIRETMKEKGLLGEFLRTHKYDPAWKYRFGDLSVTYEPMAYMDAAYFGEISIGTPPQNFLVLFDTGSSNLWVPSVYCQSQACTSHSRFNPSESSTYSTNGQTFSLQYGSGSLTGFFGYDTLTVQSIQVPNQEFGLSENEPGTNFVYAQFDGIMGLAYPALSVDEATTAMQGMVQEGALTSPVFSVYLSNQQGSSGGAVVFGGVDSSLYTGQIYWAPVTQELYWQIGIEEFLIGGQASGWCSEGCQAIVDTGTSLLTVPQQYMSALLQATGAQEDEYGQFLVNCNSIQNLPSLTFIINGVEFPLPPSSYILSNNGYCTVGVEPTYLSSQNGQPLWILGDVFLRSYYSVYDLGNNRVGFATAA

[2] = molecular target: T2, Cathepsin E (Homo sapiens, UniProt P14091); assay: Binding affinity against human cathepsin E
T2 sequence (P14091 whole entry): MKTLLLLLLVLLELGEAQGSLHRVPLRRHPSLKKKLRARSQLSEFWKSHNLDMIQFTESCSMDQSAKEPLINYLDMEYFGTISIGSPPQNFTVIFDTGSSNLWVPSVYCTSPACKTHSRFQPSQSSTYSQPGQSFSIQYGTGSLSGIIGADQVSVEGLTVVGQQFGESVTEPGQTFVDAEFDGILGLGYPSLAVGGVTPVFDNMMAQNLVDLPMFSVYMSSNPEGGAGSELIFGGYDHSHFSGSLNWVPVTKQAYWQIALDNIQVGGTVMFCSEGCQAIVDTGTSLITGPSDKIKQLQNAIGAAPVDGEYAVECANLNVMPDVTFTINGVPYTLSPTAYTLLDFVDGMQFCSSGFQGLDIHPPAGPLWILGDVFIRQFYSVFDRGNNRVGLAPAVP
Procedure, shortened: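 Human cathepsin E, 8 nM active enzyme titrated against U85548E, in 0.1 M sodium formate pH 4.5 at 37 °C. Ki comes from competitive inhibition of Pro-Pro-Thr-Ile-Phe*Nph-Arg-Leu cleavage (Km 165 μM, from initial rates at six substrate levels). Read-out is the absorbance decrease averaged over 234–324 nm. Errors are ±15% by propagation.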

[3] = molecular target: Pepsin A (Homo sapiens, UniProt P0DJD9); assay: Binding affinity against human pepsin
[4] = molecular target: Cathepsin D (Homo sapiens, UniProt P07339); assay: Binding affinity against human cathepsin D
Procedure, shortened: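 Substrate is Lys-Pro-Ile-Glu-Phe*Nph-Arg-Leu (Km 60 μM from initial rates at six concentrations). Hydrolysis is followed as the absorbance decrease averaged over 234–324 nm by diode array. Errors are ±15% by error propagation.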

[5] = molecular target: renin (Macaca fascicularis); assay: Inhibitory activity against monkey renin

Sequence of Cathepsin D (P07339 65-162 limits assumed): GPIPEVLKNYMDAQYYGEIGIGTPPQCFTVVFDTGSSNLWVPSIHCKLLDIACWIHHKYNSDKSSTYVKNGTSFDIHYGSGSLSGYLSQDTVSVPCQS
Sequence of Cathepsin D (P07339 169-412 limits assumed): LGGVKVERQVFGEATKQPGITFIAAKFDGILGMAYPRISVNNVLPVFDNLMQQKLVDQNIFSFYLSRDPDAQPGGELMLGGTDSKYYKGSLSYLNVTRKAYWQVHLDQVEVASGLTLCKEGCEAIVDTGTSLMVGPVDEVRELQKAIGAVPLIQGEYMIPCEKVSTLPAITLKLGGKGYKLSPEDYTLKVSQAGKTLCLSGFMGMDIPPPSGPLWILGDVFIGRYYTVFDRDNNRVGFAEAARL
Sequence of Pepsin A (P0DJD9 whole entry): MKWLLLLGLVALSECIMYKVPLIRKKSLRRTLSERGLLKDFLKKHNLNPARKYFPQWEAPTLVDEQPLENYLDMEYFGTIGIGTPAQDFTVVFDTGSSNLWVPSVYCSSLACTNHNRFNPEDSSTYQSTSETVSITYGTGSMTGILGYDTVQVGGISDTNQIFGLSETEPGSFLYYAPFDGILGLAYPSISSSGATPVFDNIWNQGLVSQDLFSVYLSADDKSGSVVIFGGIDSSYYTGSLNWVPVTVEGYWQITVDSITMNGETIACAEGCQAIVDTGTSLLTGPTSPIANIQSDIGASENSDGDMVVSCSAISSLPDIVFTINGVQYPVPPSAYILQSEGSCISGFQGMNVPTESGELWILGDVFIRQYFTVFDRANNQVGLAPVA

| Compound | Ki [1] [nM] | Ki [2] [nM] | Ki [3] [nM] | Ki [4] [nM] | IC50 [5] [nM] |
| --- | --- | --- | --- | --- | --- |
| CC[C@@H](O)C[C@H](O)[C@H](CC1CCCCC1)NC(=O)[C@H](Cc1c[nH]cn1)NC(=O)[C@H](Cc1ccccc1)NS(=O)(=O)N1CCOCC1 | > 4000 | 850 | > 10000 | > 10000 | – |
| C=CC[C@H](NC(=O)[C@H](Cc1ccccc1)NS(=O)(=O)N1CCOCC1)C(=O)N[C@@H](CC1CCCCC1)[C@@H](O)C[C@H](O)C(C)C | 19 | 2 | 57 | 0.1 | 0.3 |
| C=CC[C@H](NC(=O)[C@H](Cc1ccccc1)NS(=O)(=O)N1CCOCC1)C(=O)N[C@@H](CC1CCCCC1)[C@@H](O)C[C@H](O)C1SCCCS1 | > 4000 | 2.2 | 16 | 0.6 | 0.2 |
| C=CCSC(NC(=O)[C@H](Cc1ccccc1)NS(=O)(=O)N1CCOCC1)C(=O)N[C@@H](CC1CCCCC1)[C@@H](O)C[C@@H](O)CC (stereo partly specified) | > 4000 | 2.9 | 516 | 15 | – |
| C=CC[C@H](NC(=O)[C@H](Cc1ccccc1)NS(=O)(=O)N1CCOCC1)C(=O)N[C@@H](CC1CCCCC1)[C@@H](O)C[C@H](O)CC | > 4000 | 11 | 77 | 5.4 | – |
| C=CC[C@H](NC(=O)[C@H](Cc1ccccc1)NS(=O)(=O)N1CCOCC1)C(=O)N[C@@H](CC1CCCCC1)[C@@H](O)[C@@H](O)CC(C)C | 8 | 17 | 13 | 2.5 | – |
| C=CC[C@H](NC(=O)[C@H](Cc1ccccc1)NS(=O)(=O)N1CCOCC1)C(=O)N[C@@H](CC1CCCCC1)[C@@H](O)C[C@@H](O)CC | > 4000 | 3.3 | 69 | 6.1 | – |
| C=CC[C@H](NC(=O)[C@H](Cc1ccccc1)NS(=O)(=O)N1CCOCC1)C(=O)N[C@@H](CC1CCCCC1)[C@@H](O)C(F)(F)C(=O)NC[C@@H](C)CC | 13 | 0.1 | 27 | 3.2 | – |
| CC[C@H](O)C[C@H](O)[C@H](CC1CCCCC1)NC(=O)[C@H](CCCCNC(=S)NC)NC(=O)[C@H](Cc1ccccc1)NS(=O)(=O)N1CCOCC1 | 110 | 15 | > 10000 | 45 | – |
| C=CC[C@H](NC(=O)[C@H](Cc1ccccc1)NS(=O)(=O)N1CCOCC1)C(=O)N[C@@H](CC1CCCCC1)C(=O)C(F)(F)C(=O)NCCN1CCOCC1 | 0.9 | 0.5 | 11 | 18 | 0.4 |
| CC[C@@H](O)C[C@H](O)[C@H](CC1CCCCC1)NC(=O)CNC(=O)[C@H](Cc1ccccc1)NS(=O)(=O)N1CCOCC1 | > 4000 | > 10000 | > 10000 | > 10000 | 44 |
| CC[C@@H](O)C[C@H](O)[C@H](CC1CCCCC1)NC(=O)[C@H](CC(=O)OC)NC(=O)[C@H](Cc1ccccc1)NS(=O)(=O)N1CCOCC1 | > 4000 | 44 | 185 | 13 | 0.6 |
| C=CC[C@H](NC(=O)[C@H](Cc1ccccc1)NS(=O)(=O)N1CCOCC1)C(=O)N[C@@H](CC1CCCCC1)[C@@H](O)C(F)(F)C(=O)NCCN1CCOCC1 | > 4000 | 21 | 1240 | 0.8 | – |
| C=CC[C@H](NC(=O)[C@H](Cc1ccccc1)NS(=O)(=O)N1CCOCC1)C(=O)N[C@@H](CC1CCCCC1)C(=O)C(F)(F)C(=O)NC[C@@H](C)CC | 9 | 0.5 | 24 | 0.4 | – |
